Results from different studies.
Compare with care: the assays were run in different laboratories.
Target: Receptor tyrosine-protein kinase erbB-4 (ERBB4, Homo sapiens, UniProt Q15303)

The remaining binding of `F[C@@H]1CCN(c2nccc(-c3cnn4ncccc34)n2)C1` is reported as 82% (binding; 1 µM).
For `O=C(NCC1CCOCC1)c1n[nH]cc1NC(=O)c1c(F)cccc1F`, the remaining binding was 100% (binding; competition with immobilised ligand; 1 µM).
`Cc1noc([C@H]2C[C@@H](c3ccc(C(F)(F)F)cc3)CN(C(=O)N3CCS(=O)(=O)C3)C2)n1` gave a remaining binding of 100% (cell-free assay; competition with immobilised ligand; 1 µM).
`N[C@H]1CCN(c2nccc(-c3cnn4ncccc34)n2)C1` has a remaining binding of 84% (binding; 1 µM).
`N#CC1(c2ccccn2)CCN(Cc2cc(C(=O)N3CCCC3)c(=O)n3ccccc23)CC1` gave a remaining binding of 85% (cell-free assay; competition with immobilised ligand; 1 µM).
`CCN1CCN(Cc2ccc(C(=O)Nc3ccc(C)c(Oc4ccc5c(c4)CC(=O)N5)c3)cc2C(F)(F)F)CC1` has a remaining binding of 100% (binding; competition with immobilised ligand; 1 µM).
With `O=C(c1ccc(Nc2ncc(Cl)c(-c3cc4ccccc4s3)n2)cc1)N1CCC(N2CCCC2)CC1` the remaining binding was 98% (binding; competition with immobilised ligand; 1 µM).
For `COc1ccc2c(c1)O[C@@H](c1ccc(OC)c(OC)c1)C[C@H]2NC(=O)C1(c2ccc3c(c2)OC(F)(F)O3)CC1`, the remaining binding was 90% (cell-free assay; competition with immobilised ligand; 1 µM).
`CN(C)c1nccc(-c2cnn3ncccc23)n1` gave a remaining binding of 81% (binding; 1 µM).
The remaining binding of `CN(C)C(=O)Cn1cc(-c2nc(C3(c4ccc(-c5cnc(N)nc5)cc4)CC3)no2)cn1` is reported as 100% (cell-free assay; competition with immobilised ligand; 1 µM).
With `O=C(c1ccc(Nc2ncc(Cl)c(-c3ccc(Cl)s3)n2)cc1)N1CCC(N2CCCC2)CC1` the remaining binding was 100% (binding; competition with immobilised ligand; 1 µM).
For `COc1cnc(Nc2cccc(S(N)(=O)=O)c2)nc1N1CCN(c2ccccc2)CC1`, the remaining binding was 86% (binding; competition with immobilised ligand; 1 µM).
`N#Cc1ccccc1CSc1nnc2c(n1)[nH]c1ccccc12` has a remaining binding of 74% (binding; competition with immobilised ligand; 10 µM).
`CC1CCCN1c1nccc(-c2cnn3ncccc23)n1` (stereo not shown) gave a remaining binding of 98% (binding; 1 µM).
For `COc1ccc2c(O[C@@H]3C[C@H]4C(=O)N[C@]5(C(=O)O)CC5/C=C\CCCCC[C@H](NC(=O)OC5CCCC5)C(=O)N4C3)cc(-c3csc(NC(=O)C(C)C)n3)nc2c1C` (stereo partly shown), the remaining binding was 100% (cell-free assay; competition with immobilised ligand; 1 µM).
The remaining binding of `CN(CCCC(F)(F)F)c1nccc(-c2cnn3ncccc23)n1` is reported as 72% (binding; 1 µM).
The remaining binding of `Cc1cnc(Nc2ccc(C(=O)N3CCC(N4CCCC4)CC3)cc2)nc1-c1cc2ccccc2s1` is reported as 84% (binding; competition with immobilised ligand; 1 µM).
The remaining binding of `C[C@@H](c1ccc(-n2cnc3c(N)ncnc32)cc1)N1CCc2nn(C)c(Cc3ccccc3)c2C1=O` is reported as 73% (binding; competition with immobilised ligand; 0.1 µM).
With `Nc1c(C(=O)NCc2ccc(C(=O)NCCCC3CCCCC3)cc2)cnn1-c1ccccc1` the remaining binding was 89% (cell-free assay; competition with immobilised ligand; 0.1 µM).
With `C[C@@H]1CCN(c2nccc(-c3cnn4ncccc34)n2)C1` the remaining binding was 79% (binding; 1 µM).
With `COc1cc(-c2cn(C3CCc4c(F)cccc4N(CC(F)(F)F)C3=O)nn2)ccc1-n1cnc(C)c1` (stereo not shown) the remaining binding was 100% (cell-free assay; competition with immobilised ligand; 1 µM).
`COc1ncc2cc3ccccc3nc2c1C#N` has a remaining binding of 96% (cell-free assay; competition with immobilised ligand; 5 µM).
